Screens: PubChem BioAssay, The Scripps Research Institute Molecular Screening Center
OX1R antag-1: OX1R (HCRTR1) antagonists, primary screen, fluorescence, CHO/OX1R cells, Fluo-8 calcium, orexin A; Fluo-8 calcium fluorescence; inhibition, % at 5 µM; hit rate 0.43% among 330,000;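 active = inhibition above its plate's threshold, mean inhibition of all tested compounds on the plate plus 3 SD, cut at about 37% in these data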;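 also: 0% = orexin A challenge wells and 100% = SB-334867-A antagonist wells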
Target sequence (O43613 whole entry, looked up): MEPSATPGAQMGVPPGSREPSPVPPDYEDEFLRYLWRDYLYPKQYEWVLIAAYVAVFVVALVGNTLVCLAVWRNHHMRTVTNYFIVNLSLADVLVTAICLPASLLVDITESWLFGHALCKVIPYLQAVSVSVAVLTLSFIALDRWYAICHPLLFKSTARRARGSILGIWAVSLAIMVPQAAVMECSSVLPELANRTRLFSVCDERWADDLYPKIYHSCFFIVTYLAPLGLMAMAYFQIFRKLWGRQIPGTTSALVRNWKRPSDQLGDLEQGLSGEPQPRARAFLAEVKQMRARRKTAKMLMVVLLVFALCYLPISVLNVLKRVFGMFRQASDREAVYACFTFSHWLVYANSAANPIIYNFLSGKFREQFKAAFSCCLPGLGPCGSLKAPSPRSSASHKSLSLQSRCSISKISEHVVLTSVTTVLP
CHO-K1 Ca ag: counter-screen for M1 agonists: effect in parental CHO-K1 cells | Fluo-8 calcium fluorescence; scaled to maximal ATP response, vehicle zero | activation, % at 3 µM | hit rate 0.48% among 360,000 | AID 602248, 2012; in the data active = activation above about 15%;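 also: untransfected CHO-K1 host cells lacking M1 receptor as counterscreen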
M1 PAM parental: nonselective calcium activators in parental CHO-K1 cells, primary screen, counter-screen for M1 PAM project, cell-based, Fluo-8 calcium fluorescence, full deck, 1536-well; activation, % at 3 µM; hit rate 0.02% among 360,000; ATP EC20; 0% at ATP EC20, 100% at ATP max;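 active = activation above the run cutoff, the mean activation of all test compounds plus 3 SD, cut at about 40% in these data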;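 also: peak over basal fluorescence ratio in a 140 s read after ATP addition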
OX1R antag-2: antagonists of human orexin 1 receptor (OX1R) | AID 485270, 2010 | inhibition, % at 6.6 µM | OX1R-expressing cells, FRET antagonist read-out | hit rate 1.8% among 330,000 | Orexin/Hypocretin receptor type 1 (Homo sapiens), O43613; in the data active = inhibition mostly above about 38%, no sharp cut-off; inactive = mostly below about 40%;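 also: 0% = agonist challenge alone and 100% = reference antagonist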
CHO-K1 Ca antag: counter-screen for M1 antagonists: effect in parental CHO-K1 cells; hit rate 0.6% among 360,000; inhibition, % at 3 µM; AID 602250; ATP-induced calcium, Fluo-8 fluorescence;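 active = inhibition above a per-plate cutoff, the plate's mean sample inhibition plus 3 SD, cut at about 24% in these data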;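 also: 0% = DMSO plus EC80 ATP and 100% = DMSO alone without ATP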
CHO parental Ca: ATP-evoked calcium signal inhibitors, parental CHO, primary screen, counter-screen for OX1R antagonist project, cell-based, fluorescence, Fluo-8 calcium dye. parental CHO-K1, ATP-induced calcium, Fluo-8 fluorescence. inhibition, % at 5.6 µM. hit rate 0.63% among 330,000. AID 463079, 2010;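 active = inhibition above that plate's mean sample inhibition plus 3 SD, cut at about 26% in these data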;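 also: 0% = ATP-challenged DMSO wells and 100% = DMSO wells without ATP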
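material = parental CHO cells | also added = ATP as calcium-mobilizing challenge | dosing = single point at 5.6 µM | detection = intracellular calcium via Fluo-8 no-wash fluorescent dye | read-out = % inhibition | benchmarks = low control ATP plus DMSO, high control DMSO only | repeats = one well per compound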
Numbers without * were called inactive. Compounds with a hit are over-represented: about 2.9% of the library has one in this group of screens.

O=C(CSc1ncccn1)N/N=C/c1cccc([N+](=O)[O-])c1 was read as OX1R antag-1 -9.5, CHO-K1 Ca ag 0.2, M1 PAM parental 8.4, OX1R antag-2 71.8*, CHO-K1 Ca antag 0.1 and CHO parental Ca 8.3.
Cc1ccc(C(=O)N[C@H](C(=O)Nc2sccc2C(N)=O)C(C)C)cc1 was read as OX1R antag-1 -29.4, CHO-K1 Ca ag 1.1, M1 PAM parental 12.4, OX1R antag-2 19.6, CHO-K1 Ca antag 5.4 and CHO parental Ca -13.3.
`CSc1ccc(S(=O)(=O)NCC(=O)OCC(=O)NCc2ccco2)cc1[N+](=O)[O-]` gave OX1R antag-1 -8.8, CHO-K1 Ca ag -0.1, M1 PAM parental -25.8, OX1R antag-2 43.5, CHO-K1 Ca antag 15.2 and CHO parental Ca 1.9.
NC(=S)NNC(=O)C12CC3CC(CC(C3)C1)C2 was read as OX1R antag-1 28.8, CHO-K1 Ca ag 19.1*, M1 PAM parental -6.0, OX1R antag-2 13.2, CHO-K1 Ca antag 8.5 and CHO parental Ca 26.6.
Screening O=[N+]([O-])c1cc(Br)c2c(c1)CCN2 returned CHO-K1 Ca ag 0.0, M1 PAM parental 8.5 and CHO-K1 Ca antag -5.5.
`Cc1cccc(NC(=O)CSc2nnc(CCC(=O)Nc3ccc(C)c(Cl)c3)n2C)c1` gave OX1R antag-1 -26.9, CHO-K1 Ca ag 0.0, M1 PAM parental -8.8, OX1R antag-2 20.0, CHO-K1 Ca antag -8.0 and CHO parental Ca -9.7.
`CCc1nc2ccc(C(=O)Nc3ccc4c(c3)OCO4)cc2nc1CC` gave OX1R antag-1 -22.9, CHO-K1 Ca ag -0.3, M1 PAM parental -12.5, OX1R antag-2 35.1*, CHO-K1 Ca antag 20.6 and CHO parental Ca -9.4.
`C=CCN(c1ccccc1)S(=O)(=O)c1cccc(C(=O)NCC(c2cccs2)N2CCOCC2)c1` (stereo not drawn) gave OX1R antag-1 4.2, CHO-K1 Ca ag 0.0, M1 PAM parental -0.6, OX1R antag-2 39.4*, CHO-K1 Ca antag 1.1 and CHO parental Ca -34.0.
C=CCNC(=S)Nc1ccc(Cl)cc1F was read as OX1R antag-1 9.6, CHO-K1 Ca ag 15.9*, M1 PAM parental 8.4, OX1R antag-2 -0.9, CHO-K1 Ca antag 7.8 and CHO parental Ca 10.0.
`Cc1ccc2nc(-c3ccccc3)cc(C(=O)NCCCn3ccnc3)c2c1` gave OX1R antag-1 -22.1, CHO-K1 Ca ag 2.7, M1 PAM parental 10.5, OX1R antag-2 9.3, CHO-K1 Ca antag 1.3 and CHO parental Ca -28.0.
For CC1CCN(S(=O)(=O)c2ccc(NC(=O)CCNC(=O)c3ccc(Cl)cc3)cc2)CC1 the results were CHO-K1 Ca ag 0.2, M1 PAM parental -4.8 and CHO-K1 Ca antag -0.7.
`CCn1c(Cc2cccc3ccccc23)nnc1SCC(=O)Nc1nccs1` gave OX1R antag-1 22.7, CHO-K1 Ca ag 3.5, M1 PAM parental 21.8, OX1R antag-2 70.8*, CHO-K1 Ca antag -17.6 and CHO parental Ca -4.5.
For CCc1cc(C(=O)N2CCN(S(=O)(=O)c3ccc(Cl)cc3)CC2)sc1C the results were OX1R antag-1 -23.9, CHO-K1 Ca ag -0.3, M1 PAM parental -9.8, OX1R antag-2 -1.2, CHO-K1 Ca antag -9.8 and CHO parental Ca -25.6.
For CCOc1ccc(/C=C2\CCCc3c2nc2ccccc2c3C(=O)O)cc1OC the results were OX1R antag-1 30.4, CHO-K1 Ca ag 45.4*, M1 PAM parental 6.5, OX1R antag-2 81.8*, CHO-K1 Ca antag 11.1 and CHO parental Ca 29.7*.
Screening O=C(Nc1cccc2[nH]ncc12)NS(=O)(=O)c1ccccc1 returned OX1R antag-1 -7.2, CHO-K1 Ca ag 1.2, M1 PAM parental 23.1, OX1R antag-2 -0.6, CHO-K1 Ca antag -9.5 and CHO parental Ca -3.7.
Cc1nc2ccccn2c1-c1csc(Nc2cccc(O)c2)n1 was read as CHO-K1 Ca ag 11.1, M1 PAM parental 18.5 and CHO-K1 Ca antag 2.2.
For O=C(COC(=O)c1ccc([N+](=O)[O-])s1)NNC(=O)c1ccccc1 the results were OX1R antag-1 4.8, CHO-K1 Ca ag 0.2, M1 PAM parental -19.6, OX1R antag-2 56.7*, CHO-K1 Ca antag -5.1 and CHO parental Ca 2.9.
CCCn1c(COc2ccc(C(=O)O)cc2)nc2ccccc21 was read as OX1R antag-1 -4.7, CHO-K1 Ca ag 0.6, M1 PAM parental -4.3, OX1R antag-2 7.9, CHO-K1 Ca antag 6.5 and CHO parental Ca -12.3.
`O=S(=O)(NCCOCC(F)(F)F)c1ccc2oc3ccccc3c2c1` gave OX1R antag-1 56.3*, CHO-K1 Ca ag 3.0, M1 PAM parental 6.6, OX1R antag-2 66.3, CHO-K1 Ca antag -0.3 and CHO parental Ca 59.0*.
`O=C(c1ccco1)N1CCN(S(=O)(=O)c2ccccc2)CC1` gave OX1R antag-1 -9.9, CHO-K1 Ca ag 0.6, M1 PAM parental 10.2, OX1R antag-2 -4.5, CHO-K1 Ca antag -5.5 and CHO parental Ca -9.1.
Screening O=C(CCS(=O)(=O)c1cccc2nsnc12)NC1CCCCCC1 returned OX1R antag-1 -5.5, CHO-K1 Ca ag 0.4, M1 PAM parental 17.3, OX1R antag-2 65.6, CHO-K1 Ca antag -3.5 and CHO parental Ca -15.1.
O=C(COC(=O)c1ccc([N+](=O)[O-])s1)NC(=O)NCc1ccccc1 was read as OX1R antag-1 -7.4, CHO-K1 Ca ag 0.8, M1 PAM parental 22.7, OX1R antag-2 49.0*, CHO-K1 Ca antag -0.6 and CHO parental Ca -6.6.
For CC(=O)OC1COC(OC2C(O)C(C)OC(OC3C(OC4CCC5(C)C(CCC6(C)C5CC=C5C7CC(C)(C)CCC7(C(=O)O)CCC56C)C4(C)CO)OCC(O)C3O)C2O)C(O)C1OC(C)=O (stereo not drawn) the results were OX1R antag-1 104.8*, OX1R antag-2 22.4 and CHO parental Ca 100.5*.
COc1ccc(N2CC(C(=O)N[C@@H](C)C(=O)NCCc3ccccc3)CC2=O)cc1 (stereo partly drawn) was read as OX1R antag-1 -1.9, CHO-K1 Ca ag -0.1, M1 PAM parental -5.1, OX1R antag-2 4.2, CHO-K1 Ca antag -2.6 and CHO parental Ca -3.8.
Screening Cc1ccc(C(=O)NC2CCCc3c2cnn3-c2ccc(F)cc2F)cn1 (stereo not drawn) returned OX1R antag-1 11.8, CHO-K1 Ca ag 9.2, M1 PAM parental -4.4, OX1R antag-2 5.8, CHO-K1 Ca antag 18.0 and CHO parental Ca 38.3*.
`COc1ccc(OC)c(CC(NC(C)=O)C(=O)NC2CCN(c3cc(C)nc4ncnn34)CC2)c1` (stereo not drawn) gave OX1R antag-1 -3.4, OX1R antag-2 -0.5 and CHO parental Ca 31.5*.
